{"data": "Measurements collected from several papers", "target": "Homeodomain-interacting protein kinase 4 (HIPK4, Homo sapiens, UniProt Q8NE63)", "Sequence (Q8NE63 1-616, as in one of the studies)": "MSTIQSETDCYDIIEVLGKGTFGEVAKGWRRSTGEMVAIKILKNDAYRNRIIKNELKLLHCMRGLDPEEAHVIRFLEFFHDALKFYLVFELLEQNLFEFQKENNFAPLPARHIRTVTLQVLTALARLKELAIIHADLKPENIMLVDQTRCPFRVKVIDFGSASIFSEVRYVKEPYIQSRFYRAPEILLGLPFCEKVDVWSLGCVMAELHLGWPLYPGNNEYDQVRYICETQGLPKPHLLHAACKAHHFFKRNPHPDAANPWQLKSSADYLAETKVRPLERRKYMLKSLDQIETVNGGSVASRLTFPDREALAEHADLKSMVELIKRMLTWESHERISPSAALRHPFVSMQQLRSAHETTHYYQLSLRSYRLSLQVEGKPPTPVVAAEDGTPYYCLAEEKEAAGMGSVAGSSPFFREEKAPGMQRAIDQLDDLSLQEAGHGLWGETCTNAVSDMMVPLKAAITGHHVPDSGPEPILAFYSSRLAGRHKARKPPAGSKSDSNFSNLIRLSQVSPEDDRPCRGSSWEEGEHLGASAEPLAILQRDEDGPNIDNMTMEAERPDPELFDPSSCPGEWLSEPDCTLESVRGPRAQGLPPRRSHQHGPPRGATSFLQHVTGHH"}
{"SMILES": "CCN1CCN(Cc2ccc(C(=O)Nc3ccc(C)c(Oc4ccc5c(c4)CC(=O)N5)c3)cc2C(F)(F)F)CC1", "observed": "binding", "technique": "competition with immobilised ligand", "tested at": "1 µM", "remaining binding": "100%"}
{"SMILES": "COc1ncc2cc3ccccc3nc2c1C#N", "observed": "cell-free assay", "technique": "competition with immobilised ligand", "tested at": "5 µM", "remaining binding": "100%"}
{"SMILES": "COc1cnc(Nc2cccc(S(N)(=O)=O)c2)nc1N1CCN(c2ccccc2)CC1", "observed": "binding", "technique": "competition with immobilised ligand", "tested at": "1 µM", "remaining binding": "99%"}
{"SMILES": "C[C@@H](c1ccc(-n2cnc3c(N)ncnc32)cc1)N1CCc2nn(C)c(Cc3ccccc3)c2C1=O", "observed": "binding", "technique": "competition with immobilised ligand", "tested at": "0.1 µM", "remaining binding": "100%"}
{"SMILES": "C=CC(=O)N1CCC(C(=O)NCC(=O)N2CCN(c3nc(-c4cnc(N)nc4C(F)F)nc(N4CCOCC4)n3)CC2)CC1", "observed": "binding", "technique": "competition with immobilised ligand", "tested at": "1 µM", "remaining binding": "100%"}
{"SMILES": "N[C@H]1CCN(c2nccc(-c3cnn4ncccc34)n2)C1", "observed": "binding", "tested at": "1 µM", "remaining binding": "33%"}
{"SMILES": "COc1ccc2c(c1)O[C@@H](c1ccc(OC)c(OC)c1)C[C@H]2NC(=O)C1(c2ccc3c(c2)OC(F)(F)O3)CC1", "observed": "cell-free assay", "technique": "competition with immobilised ligand", "tested at": "1 µM", "remaining binding": "51%"}
{"SMILES": "COc1ccnn2ncc(-c3ccnc(N(C)C)n3)c12", "observed": "binding", "tested at": "1 µM", "remaining binding": "100%"}
{"SMILES": "O=C(O)[C@H]1[C@H](Cn2nnc3ccccc3c2=O)CC[C@@H]1C(=O)c1ccc(OCCC2CCOCC2)cc1", "observed": "cell-free assay", "technique": "competition with immobilised ligand", "tested at": "1 µM", "remaining binding": "100%"}
{"SMILES": "O=C(Nc1c[nH]nc1C(=O)NC1CCNCC1)c1cc(F)cc(F)c1", "observed": "binding", "technique": "competition with immobilised ligand", "tested at": "1 µM", "remaining binding": "59%"}
{"SMILES": "F[C@@H]1CCN(c2nccc(-c3cnn4ncccc34)n2)C1", "observed": "binding", "tested at": "1 µM", "remaining binding": "90%"}
{"SMILES": "O=C(NCCCN1CCOCC1)c1ccc(Nc2ncc(Cl)c(-c3ccc(Cl)s3)n2)cc1", "observed": "binding", "technique": "competition with immobilised ligand", "tested at": "1 µM", "remaining binding": "14%"}
{"SMILES": "C[C@H]1CCN(c2nccc(-c3cnn4ncccc34)n2)C1", "observed": "binding", "tested at": "1 µM", "remaining binding": "80%"}
{"SMILES": "Cc1c[nH]c2nccc(Oc3c(F)cc(Nc4cc(Cl)nc(N)n4)cc3F)c12", "observed": "cell-free assay", "technique": "competition with immobilised ligand", "tested at": "0.1 µM", "remaining binding": "100%"}
{"SMILES": "COc1cnc(Nc2cccc(S(N)(=O)=O)c2)nc1N1CCN(c2ccccc2)C(=O)C1", "observed": "binding", "technique": "competition with immobilised ligand", "tested at": "1 µM", "remaining binding": "91%"}
{"SMILES": "CN(C)c1nccc(-c2cnn3ncccc23)n1", "observed": "binding", "tested at": "1 µM", "remaining binding": "75%"}
{"SMILES": "CN(C(=O)c1ccccc1)c1cc(N(C)c2ccc3c(c2)CCc2ccc(C(=O)NCCN4CCOCC4)cc2C3=O)ccc1F", "observed": "cell-free assay", "technique": "competition with immobilised ligand", "tested at": "1 µM", "remaining binding": "100%"}
{"SMILES": "O=C(c1ccc(Nc2nccc(-c3cc4ccccc4s3)n2)cc1)N1CCC(N2CCCC2)CC1", "observed": "binding", "technique": "competition with immobilised ligand", "tested at": "1 µM", "remaining binding": "4.1%"}
{"SMILES": "CN(c1ccnc(CNc2nc(Nc3ccc4c(c3)CC(=O)N4)ncc2C(F)(F)F)n1)S(C)(=O)=O", "observed": "cell-free assay", "technique": "competition with immobilised ligand", "tested at": "1 µM", "remaining binding": "35%"}
{"SMILES": "CN(C)c1ncc(F)c(-c2cnn3ncccc23)n1", "observed": "binding", "tested at": "1 µM", "remaining binding": "100%"}
{"SMILES": "Cc1cnc(Nc2ccc(C(=O)N3CCC(N4CCCC4)CC3)cc2)nc1-c1cc2ccccc2s1", "observed": "binding", "technique": "competition with immobilised ligand", "tested at": "1 µM", "remaining binding": "1.3%"}
{"SMILES": "C[C@H](c1ccnc(Nc2nc3ccc(-c4cc(N(C)C)ncn4)cc3[nH]2)c1)N1CCN(C(=O)CC(F)(F)F)CC1", "observed": "cell-free assay", "technique": "competition with immobilised ligand", "tested at": "0.1 µM", "remaining binding": "100%"}
